From ChEMBL document CHEMBL4373663, “New N-phenyl-4,5-dibromopyrrolamides as DNA gyrase B inhibitors” (Medchemcomm, 2019)
Calls of active or inactive are those of the source. The calls are words filed in the database; no cut-off is given here.

Experiments:
[1] = biological target: DNA gyrase (Escherichia coli) (UniProt P0AES6+P0AES4); assay: Inhibition of Escherichia coli DNA gyrase using relaxed pNO1 plasmid DNA as substrate assessed as enzyme residual activity at 10 uM incubated for 30 mins by fluorescence assay relative to control; type: protein-complex assay
[2] = system: Escherichia coli; assay: Antibacterial activity against Escherichia coli ATCC 25922 assessed as reduction in bacterial growth at 50 uM incubated for 24 hrs by broth microdilution assay relative to control; type: functional
Procedure, shortened: (§1)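 Clinical control strains kept on cation-adjusted Mueller Hinton agar slants. Before the assay, suspensions were grown in cation-adjusted Mueller Hinton broth at 37 °C for 16–20 h at 100 rpm. Broth microdilution in 96-well format followed CLSI guidelines. Each compound was tested at 50 μM, and the result was expressed as percentage inhibition of bacterial growth.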

[3] = system: Escherichia coli; assay: Inhibition of Escherichia coli DNA topoisomerase 4 using supercoiled pNO1 plasmid DNA as substrate assessed as enzyme residual activity at 10 uM incubated for 30 mins by fluorescence assay relative to control
[4] = biological target: Topoisomerase IV (Staphylococcus aureus) (UniProt P0C1U9+P0C1S7); assay: Inhibition of Staphylococcus aureus DNA topoisomerase 4 using supercoiled pNO1 plasmid DNA as substrate assessed as enzyme residual activity at 10 uM incubated for 30 mins by fluorescence assay relative to control; type: protein-complex assay
[5] = system: Staphylococcus aureus; assay: Antibacterial activity against Staphylococcus aureus ATCC 25923 assessed as bacterial growth at 50 uM incubated for 24 hrs by broth microdilution assay; type: functional, organism-based; procedure, shortened: as §1
[6] = biological target: DNA gyrase (Escherichia coli, UniProt P0AES4+P0AES6); assay: Inhibition of Escherichia coli DNA gyrase using relaxed pNO1 plasmid DNA as substrate incubated for 30 mins by fluorescence assay; type: protein-complex assay
[7] = system: Pseudomonas aeruginosa; assay: Antibacterial activity against Pseudomonas aeruginosa ATCC 27853 assessed as bacterial growth at 50 uM incubated for 24 hrs by broth microdilution assay; type: functional, organism-based; procedure, shortened: as §1
[8] = biological target: DNA gyrase (Staphylococcus aureus) (UniProt P0A0K8+P20831); assay: Inhibition of Staphylococcus aureus DNA gyrase using relaxed pNO1 plasmid DNA as substrate assessed as enzyme residual activity at 10 uM incubated for 30 mins by fluorescence assay relative to control; type: protein-complex assay
[9] = system: Enterococcus faecalis; assay: Antibacterial activity against Enterococcus faecalis ATCC 29212 assessed as reduction in bacterial growth at 50 uM incubated for 24 hrs by broth microdilution assay relative to control; type: functional; procedure, shortened: as §1
[10] = biological target: DNA gyrase (Staphylococcus aureus, UniProt P0A0K8+P20831); assay: Inhibition of Staphylococcus aureus DNA gyrase using relaxed pNO1 plasmid DNA as substrate incubated for 30 mins by fluorescence assay; type: protein-complex assay
[11] = biological target: Topoisomerase IV (Staphylococcus aureus, UniProt P0C1S7+P0C1U9); assay: Inhibition of Staphylococcus aureus DNA topoisomerase 4 using supercoiled pNO1 plasmid DNA as substrate incubated for 30 mins by fluorescence assay; type: protein-complex assay
[12] = Inhibition of Escherichia coli DNA topoisomerase 4 using supercoiled pNO1 plasmid DNA as substrate incubated for 30 mins by fluorescence assay

Chain of DNA gyrase (Staphylococcus aureus, UniProt P0A0K8+P20831) (P0A0K8 whole entry): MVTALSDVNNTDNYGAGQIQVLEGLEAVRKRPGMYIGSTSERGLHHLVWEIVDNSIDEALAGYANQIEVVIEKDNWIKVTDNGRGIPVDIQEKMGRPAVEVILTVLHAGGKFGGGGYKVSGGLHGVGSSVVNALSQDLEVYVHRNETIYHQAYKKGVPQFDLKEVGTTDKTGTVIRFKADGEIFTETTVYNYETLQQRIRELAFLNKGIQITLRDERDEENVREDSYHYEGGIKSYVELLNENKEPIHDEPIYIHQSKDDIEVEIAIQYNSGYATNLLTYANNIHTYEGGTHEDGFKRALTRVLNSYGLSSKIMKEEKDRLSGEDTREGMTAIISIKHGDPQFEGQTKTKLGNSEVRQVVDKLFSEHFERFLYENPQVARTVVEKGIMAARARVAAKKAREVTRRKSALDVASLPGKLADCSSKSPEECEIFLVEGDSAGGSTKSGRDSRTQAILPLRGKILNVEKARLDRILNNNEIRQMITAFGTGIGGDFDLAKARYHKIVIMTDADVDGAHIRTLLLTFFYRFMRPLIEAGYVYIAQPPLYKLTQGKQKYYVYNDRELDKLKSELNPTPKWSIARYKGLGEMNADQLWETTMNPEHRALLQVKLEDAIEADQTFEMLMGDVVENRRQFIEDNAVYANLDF
Chain of DNA gyrase (Staphylococcus aureus, UniProt P0A0K8+P20831) (P20831 whole entry): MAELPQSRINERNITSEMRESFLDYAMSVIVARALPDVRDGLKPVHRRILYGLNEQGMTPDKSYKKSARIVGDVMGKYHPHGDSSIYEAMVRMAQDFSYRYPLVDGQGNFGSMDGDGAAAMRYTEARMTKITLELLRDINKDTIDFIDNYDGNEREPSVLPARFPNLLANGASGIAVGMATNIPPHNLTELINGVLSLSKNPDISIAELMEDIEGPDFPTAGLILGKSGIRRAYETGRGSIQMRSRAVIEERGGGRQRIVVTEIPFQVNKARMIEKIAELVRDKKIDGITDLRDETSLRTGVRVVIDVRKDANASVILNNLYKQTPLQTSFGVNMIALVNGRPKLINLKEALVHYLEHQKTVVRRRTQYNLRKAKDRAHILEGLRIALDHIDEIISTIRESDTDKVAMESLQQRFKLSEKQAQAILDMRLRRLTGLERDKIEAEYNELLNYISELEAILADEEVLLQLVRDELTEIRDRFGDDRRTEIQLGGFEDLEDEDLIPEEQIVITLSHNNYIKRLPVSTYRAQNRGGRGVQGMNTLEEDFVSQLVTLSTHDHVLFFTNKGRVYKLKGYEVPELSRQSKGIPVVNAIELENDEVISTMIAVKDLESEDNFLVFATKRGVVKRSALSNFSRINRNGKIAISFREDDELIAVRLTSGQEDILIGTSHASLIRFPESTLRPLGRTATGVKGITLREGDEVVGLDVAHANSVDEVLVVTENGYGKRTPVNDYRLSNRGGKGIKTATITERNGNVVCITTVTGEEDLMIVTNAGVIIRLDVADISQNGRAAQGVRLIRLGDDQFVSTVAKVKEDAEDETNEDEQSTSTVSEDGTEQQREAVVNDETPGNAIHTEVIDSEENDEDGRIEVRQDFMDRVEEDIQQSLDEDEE
Chain of DNA gyrase (Staphylococcus aureus) (P0A0K8 2-644 limits assumed): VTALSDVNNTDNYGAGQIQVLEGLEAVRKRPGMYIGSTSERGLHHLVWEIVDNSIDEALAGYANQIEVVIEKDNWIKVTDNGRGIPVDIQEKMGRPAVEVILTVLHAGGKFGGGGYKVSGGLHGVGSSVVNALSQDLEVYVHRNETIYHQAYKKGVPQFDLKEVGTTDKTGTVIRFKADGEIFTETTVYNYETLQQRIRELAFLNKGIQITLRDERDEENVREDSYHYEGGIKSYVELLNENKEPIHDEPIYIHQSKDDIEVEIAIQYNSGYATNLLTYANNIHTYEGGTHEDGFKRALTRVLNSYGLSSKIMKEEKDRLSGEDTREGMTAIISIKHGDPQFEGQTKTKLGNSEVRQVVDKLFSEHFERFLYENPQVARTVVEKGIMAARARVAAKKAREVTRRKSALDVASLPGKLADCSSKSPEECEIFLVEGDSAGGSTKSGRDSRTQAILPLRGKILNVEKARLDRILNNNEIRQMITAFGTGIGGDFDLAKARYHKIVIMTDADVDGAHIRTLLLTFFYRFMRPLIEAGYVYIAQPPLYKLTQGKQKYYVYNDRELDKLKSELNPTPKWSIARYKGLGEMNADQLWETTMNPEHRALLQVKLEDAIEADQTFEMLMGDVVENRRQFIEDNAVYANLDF
Chain of DNA gyrase (Staphylococcus aureus) (P20831 whole entry partner): as the sequence (P20831 whole entry) above
Chain of Topoisomerase IV (P0C1U9 whole entry): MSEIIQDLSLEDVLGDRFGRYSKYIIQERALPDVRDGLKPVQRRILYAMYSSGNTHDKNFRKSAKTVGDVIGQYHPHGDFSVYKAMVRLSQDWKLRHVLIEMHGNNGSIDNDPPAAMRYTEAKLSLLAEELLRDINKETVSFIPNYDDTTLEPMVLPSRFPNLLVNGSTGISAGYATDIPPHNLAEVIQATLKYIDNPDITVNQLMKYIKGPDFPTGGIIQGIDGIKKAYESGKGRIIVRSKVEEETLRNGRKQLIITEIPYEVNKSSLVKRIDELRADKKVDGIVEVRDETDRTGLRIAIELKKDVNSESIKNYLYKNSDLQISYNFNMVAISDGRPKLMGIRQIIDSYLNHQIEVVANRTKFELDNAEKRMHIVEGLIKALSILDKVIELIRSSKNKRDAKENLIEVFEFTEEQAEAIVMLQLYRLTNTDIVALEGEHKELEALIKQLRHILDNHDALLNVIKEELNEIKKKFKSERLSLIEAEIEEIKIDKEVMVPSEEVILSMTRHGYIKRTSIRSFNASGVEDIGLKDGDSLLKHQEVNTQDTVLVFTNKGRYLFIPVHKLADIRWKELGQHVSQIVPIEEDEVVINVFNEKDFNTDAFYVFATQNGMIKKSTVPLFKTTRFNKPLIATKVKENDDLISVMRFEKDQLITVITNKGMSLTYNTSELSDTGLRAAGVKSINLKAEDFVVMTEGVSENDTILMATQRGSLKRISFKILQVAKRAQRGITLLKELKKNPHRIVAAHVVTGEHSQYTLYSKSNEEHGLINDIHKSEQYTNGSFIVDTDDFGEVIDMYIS
Chain of Topoisomerase IV (P0C1S7 whole entry): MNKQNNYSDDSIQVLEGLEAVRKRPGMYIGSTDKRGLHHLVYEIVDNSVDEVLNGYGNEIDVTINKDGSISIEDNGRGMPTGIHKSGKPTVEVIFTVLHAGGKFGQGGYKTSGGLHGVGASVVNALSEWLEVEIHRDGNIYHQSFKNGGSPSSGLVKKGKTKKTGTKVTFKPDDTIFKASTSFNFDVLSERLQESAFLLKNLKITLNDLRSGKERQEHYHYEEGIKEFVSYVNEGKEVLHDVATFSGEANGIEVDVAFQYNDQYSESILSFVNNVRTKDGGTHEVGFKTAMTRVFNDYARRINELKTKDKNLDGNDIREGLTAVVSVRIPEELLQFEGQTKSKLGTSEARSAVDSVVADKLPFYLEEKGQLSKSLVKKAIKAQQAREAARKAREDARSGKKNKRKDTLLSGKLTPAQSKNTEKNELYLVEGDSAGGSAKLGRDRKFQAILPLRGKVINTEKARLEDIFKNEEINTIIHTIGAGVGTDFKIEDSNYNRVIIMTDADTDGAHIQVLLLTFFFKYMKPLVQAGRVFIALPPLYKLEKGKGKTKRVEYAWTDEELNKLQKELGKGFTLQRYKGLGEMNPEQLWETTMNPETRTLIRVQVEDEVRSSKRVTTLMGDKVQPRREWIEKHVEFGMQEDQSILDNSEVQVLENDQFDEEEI

Row | SMILES | Activity [1] | inhibition at 50 µM ([2]; ATCC 25922, 24 h) | Activity [3] | Activity [4] | inhibition [5] | IC50 [6] | inhibition [7] | Activity [8] | inhibition [9] | inhibition [2] | inhibition at 50 µM ([9]; ATCC 29212, 24 h) | IC50 [10] | IC50 [11] | IC50 [12]
1 | NNC(=O)COc1ccc(NC(=O)c2cc(Br)c(Br)[nH]2)cc1 | 100% |  |  |  |  |  |  |  |  |  |  |  |  | 
2 | Cc1nc(-c2cc(NC(=O)CC(=O)NN)ccc2NC(=O)c2cc(Br)c(Br)[nH]2)no1 |  | 16% | 88% | 98% | inactive | 140 nM | inactive | 80% | inactive |  |  |  |  | 
3 | O=C(O)COc1ccc(NC(=O)c2cc(Br)c(Br)[nH]2)c(OCc2ccccc2)c1 |  |  | 84% | 92% | inactive | 860 nM | inactive | 87% |  | inactive | 25% |  |  | 
4 | O=C(Nc1ccc(OCc2n[nH]c(=O)o2)cc1)c1cc(Br)c(Br)[nH]1 |  |  |  |  | inactive | 8600 nM | inactive |  | inactive | inactive |  |  |  | 
5 | COC(=O)COc1ccc(NC(=O)c2cc(Br)c(Br)[nH]2)c(OCc2ccccc2)c1 | 100% |  |  |  |  |  |  |  |  |  |  |  |  | 
6 | COC(=O)CC(=O)Nc1ccc(NC(=O)c2cc(Br)c(Br)[nH]2)c(-c2noc(C)n2)c1 |  |  | 72% | 100% | inactive | 86 nM | inactive |  | inactive | inactive |  | 63000 nM |  | 
7 | Cc1nc(-c2cc(NC(=O)Cc3n[nH]c(=O)o3)ccc2NC(=O)c2cc(Br)c(Br)[nH]2)no1 |  |  | 91% | 60% | inactive | 45 nM | inactive |  | inactive | inactive |  | 11000 nM |  | 
8 | NNC(=O)COc1ccc(NC(=O)c2cc(Br)c(Br)[nH]2)c(OCc2ccccc2)c1 | 100% |  |  |  |  |  |  |  |  |  |  |  |  | 
9 | Cc1nc(-c2cc(NC(=O)CC(=O)O)ccc2NC(=O)c2cc(Br)c(Br)[nH]2)no1 |  |  |  |  | inactive | 20 nM | inactive |  | inactive | inactive |  | 1400 nM | 14000 nM | 11000 nM
10 | O=C(Nc1ccc(OCc2n[nH]c(=O)o2)cc1OCc1ccccc1)c1cc(Br)c(Br)[nH]1 | 85% |  |  |  | inactive |  | inactive |  | inactive | inactive |  |  |  | 
